Assay [1] deals with GABA-A receptor; anion channel. The experiment in a line: Inhibitory activity at GABA A receptor, measured by the ability to displace [3H]flumazenil from GABA A receptor in rat brain. The assay is classed as tissue-based.
The target of assay [2] is T1, Gastrin/cholecystokinin type B receptor (Rattus norvegicus, UniProt P30553).
T1 sequence (P30553 whole entry): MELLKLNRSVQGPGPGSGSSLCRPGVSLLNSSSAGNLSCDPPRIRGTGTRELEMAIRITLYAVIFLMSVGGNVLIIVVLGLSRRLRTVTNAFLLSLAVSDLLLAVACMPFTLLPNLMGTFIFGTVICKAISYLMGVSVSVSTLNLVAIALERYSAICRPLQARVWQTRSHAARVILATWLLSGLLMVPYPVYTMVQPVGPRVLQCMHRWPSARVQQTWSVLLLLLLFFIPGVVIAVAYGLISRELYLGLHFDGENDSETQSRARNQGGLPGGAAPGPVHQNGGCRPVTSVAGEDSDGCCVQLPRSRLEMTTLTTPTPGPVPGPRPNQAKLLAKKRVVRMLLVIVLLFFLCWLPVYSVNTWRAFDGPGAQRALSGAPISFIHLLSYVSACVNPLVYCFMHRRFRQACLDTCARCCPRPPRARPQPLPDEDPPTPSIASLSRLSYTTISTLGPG
Briefly: Inhibitory activity by measuring its ability to displace [3H]L-365260 from cholecystokinin receptor in rat brain. The assay is classed as tissue-based.

The nature of assay [3]: Inhibitory activity by measuring its ability to displace [3H]glycine from glycine receptor in rat brain. It is filed as tissue-based.
Assay [4] is described as follows: Inhibitory activity by measuring its ability to displace [3H]spiperone from dopamine or serotonin 5-HT-1 receptors in rat brain. The assay is classed as tissue-based.
In assay [5] the target is GABA-A receptor; anion channel. The experiment in a line: Inhibitory activity at GABA A receptor, measured by the ability to displace [3H]zolpidem from GABA A receptor in rat brain. The assay is classed as tissue-based.
Assay [6] in a line: Tested for inhibitory activity by measuring its ability to displace [3H]AMPA from glutamate (non-NMDA) receptor in rat brain. The assay is classed as tissue-based.
The next assay has as its target Cannabinoid receptor 1 (Rattus norvegicus, UniProt P20272). The experiment in a line: Inhibitory activity, measured by displacement [3H]CP-55940 from cannabinoid receptor (CB1) in rat brain. The assay is classed as tissue-based.
The target of assay [7] is GABA-A receptor; anion channel. Briefly: Inhibitory activity at GABA A receptor, measured by the ability to displace [35S]TBPS from GABA A receptor in rat brain. The assay is classed as tissue-based.
The target of assay [8] is Adrenergic receptor alpha. Briefly: Inhibitory activity by measuring its ability to displace [3H]WB-4101 from alpha-adrenergic receptor in rat brain. The assay is classed as tissue-based.
Another assay deals with Glutamate NMDA receptor. The experiment in a line: Inhibitory activity by measuring its ability to displace [3H]-MK-801 from glutamate(NMDA) receptor in rat brain. The assay is classed as tissue-based.
A short description of assay [9]: Inhibitory activity at GABA B receptor, measured by the ability to displace [3H]baclofen from GABA B receptor in rat brain. It is filed as tissue-based.
The target of assay [10] is GABA-A receptor; anion channel. The experiment in a line: Inhibitory activity at GABA A receptor, measured by the ability to displace [3H]GABA from GABA A receptor in rat brain. The assay is classed as tissue-based.
Assay [11] concerns the target Adrenergic receptor alpha. The experiment in a line: Inhibitory activity by measuring its ability to displace [3H]clonidine from alpha-adrenergic receptor in rat brain. It is filed as tissue-based.
For another assay, the target named is Adrenergic receptor beta (Rattus norvegicus, UniProt P18090+P10608+P26255). Briefly: Inhibitory activity by measuring its ability to displace [125I]pindolol from beta-adrenergic receptor in rat brain. The assay is classed as tissue-based.
The target in another assay is Translocator protein (Rattus norvegicus, UniProt P16257). The experiment in a line: Binding affinity against mitochondrial DBI complex (peripheral benzodiazepine receptor) using primary cultures of glial cells. Summed up: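 Glia from cerebella of 8-day-old Sprague–Dawley rat pups, trypsin-dissociated and grown 14 days (~95% astroglia). Cells lysed in 50 mM Hepes pH 7.4, 4 μg protein per tube. Incubated with [3H]4'-chlorodiazepam and competitor for 90 min at 4 °C, then filtered. Nonspecific binding defined with 10 μM 4'-chlorodiazepam. Triplicate competition curves; IC50 by nonlinear regression, converted to Ki (Bylund–Yamamura).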
Sequence of Translocator protein (P16257 whole entry, looked up): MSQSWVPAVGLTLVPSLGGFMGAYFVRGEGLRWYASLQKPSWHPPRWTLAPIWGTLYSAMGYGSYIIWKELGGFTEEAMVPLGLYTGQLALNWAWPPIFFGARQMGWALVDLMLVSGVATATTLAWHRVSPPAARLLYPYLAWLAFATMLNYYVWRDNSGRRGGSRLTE

Sequence of Cannabinoid receptor 1 (P20272 whole entry): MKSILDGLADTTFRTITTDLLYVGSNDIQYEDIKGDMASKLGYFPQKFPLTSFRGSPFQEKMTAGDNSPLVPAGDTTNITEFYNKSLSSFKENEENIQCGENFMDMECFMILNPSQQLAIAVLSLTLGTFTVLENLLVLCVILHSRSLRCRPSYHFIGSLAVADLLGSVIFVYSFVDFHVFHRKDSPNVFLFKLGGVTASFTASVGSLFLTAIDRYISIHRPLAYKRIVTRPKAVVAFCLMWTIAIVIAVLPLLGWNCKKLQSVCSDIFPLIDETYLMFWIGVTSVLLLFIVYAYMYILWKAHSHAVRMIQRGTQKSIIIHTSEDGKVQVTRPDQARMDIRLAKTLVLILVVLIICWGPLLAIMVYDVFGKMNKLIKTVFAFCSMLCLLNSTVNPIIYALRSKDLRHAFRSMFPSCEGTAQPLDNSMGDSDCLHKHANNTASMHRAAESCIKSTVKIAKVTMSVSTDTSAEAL

A word on the IC50: it is the midpoint of a concentration-inhibition curve. What is called Ki is a measure of affinity in units of concentration, obtained from inhibition or displacement. Lower therefore signals a stronger hold on the target. As for `CCCN(CCC)C(=O)Cc1c(-c2ccccc2)[nH]c2ccccc12`, the IC50 in [1], in [2], in assay [3], in assay [4], in [5] and in assay [6] was over 1000 nM throughout. Also, the IC50 (on Cannabinoid receptor 1; in [7]; in [8]; at Glutamate NMDA receptor; in [9]; in assay [10]) was over 1000 nM throughout. The IC50 (in assay [11]; on Adrenergic receptor beta) was over 1000 nM each time. The same molecule yielded a Ki on Translocator protein of 100 nM.
On to `O=C(Cc1c(-c2ccccc2)[nH]c2ccccc12)N1CCCC1`, for which the IC50 in [1], in [2], in assay [3], in [4], in assay [5] and in assay [6] was over 1000 nM throughout. In addition, the IC50 (on Cannabinoid receptor 1; in assay [7]; in assay [8]; on Glutamate NMDA receptor; in assay [9]; in [10]) was over 1000 nM in each case. Further, the IC50 (in [11]; on Adrenergic receptor beta) was over 1000 nM each time. This molecule also displayed a Ki on Translocator protein of 338 nM.
In the case of `Cc1ccc(-c2[nH]c3ccc(C)cc3c2CC(=O)N(C)C)cc1`, the IC50 in assay [1], in [2], in [3], in assay [4], in [5] and in [6] was over 1000 nM throughout. The IC50 (on Cannabinoid receptor 1; in [7]; in [8]; at Glutamate NMDA receptor; in [9]; in [10]) was over 1000 nM in each case. Moreover, the IC50 (in assay [11]; on Adrenergic receptor beta) was over 1000 nM throughout. This molecule yielded a Ki on Translocator protein of 150 nM.
`CCCN(CCC)C(=O)C(C)c1c(-c2ccc(Cl)cc2)[nH]c2ccccc12` (centres undefined): the IC50 in [1], in assay [2], in assay [3], in assay [4], in assay [5] and in assay [6] was over 1000 nM each time. The IC50 (at Cannabinoid receptor 1; in [7]; in assay [8]; at Glutamate NMDA receptor; in assay [9]; in assay [10]) was over 1000 nM each time. Moreover, the IC50 (in [11]; at Adrenergic receptor beta) was over 1000 nM each time. In addition, the Ki on Translocator protein came to 800 nM.
As for `CCCN(CCC)C(=O)Cc1c(-c2ccc(C)cc2)[nH]c2ccc(C)cc12`, the half-inhibitory concentration (IC50) in assay [1], in assay [2], in [3], in [4], in [5] and in assay [6] was over 1000 nM each time. Further, the IC50 (at Cannabinoid receptor 1; in [7]; in [8]; on Glutamate NMDA receptor; in assay [9]; in assay [10]) was over 1000 nM throughout. For the same molecule, the IC50 (in [11]; at Adrenergic receptor beta) was over 1000 nM in each case. Also, the Ki on Translocator protein amounted to 66 nM.
For `CCCN(CCC)C(=O)Cc1c(-c2cccc(Cl)c2)[nH]c2ccccc12`, the IC50 in [1], in assay [2], in assay [3], in assay [4], in assay [5] and in [6] was over 1000 nM throughout. In addition, the IC50 (at Cannabinoid receptor 1; in assay [7]; in assay [8]; on Glutamate NMDA receptor; in assay [9]; in assay [10]) was over 1000 nM each time. In addition, the IC50 (in [11]; at Adrenergic receptor beta) was over 1000 nM throughout. For the same molecule, the Ki at Translocator protein came out at 678 nM.
On to `O=C(Cc1c(-c2ccc(F)cc2)[nH]c2ccccc12)Nc1ccccc1Br`, for which the IC50 in assay [1], in [2], in assay [3], in assay [4], in assay [5] and in assay [6] was over 1000 nM throughout. Besides, the IC50 (on Cannabinoid receptor 1; in [7]; in [8]; at Glutamate NMDA receptor; in assay [9]; in assay [10]) was over 1000 nM each time. Further, the IC50 (in [11]; on Adrenergic receptor beta) was over 1000 nM in each case. The Ki on Translocator protein is 476 nM.
As for `CCCCCCN(CCCCCC)C(=S)Cc1c(-c2ccc(F)cc2)[nH]c2ccccc12`, the IC50 in [1], in assay [2], in [3], in assay [4], in assay [5] and in assay [6] was over 1000 nM throughout. Further, the IC50 (on Cannabinoid receptor 1; in assay [7]; in assay [8]; at Glutamate NMDA receptor; in assay [9]; in assay [10]) was over 1000 nM throughout. The IC50 (in assay [11]; at Adrenergic receptor beta) was over 1000 nM throughout. Moreover, on Translocator protein, the Ki was over 1000 nM.
On to `CCCN(CCC)C(=O)Cc1c2n(c3ccccc13)CCCc1ccccc1-2`, for which the IC50 in assay [1], in [2], in assay [3], in assay [4], in [5] and in assay [6] was over 1000 nM in each case. For the same molecule, the IC50 (at Cannabinoid receptor 1; in [7]; in assay [8]; at Glutamate NMDA receptor; in assay [9]; in assay [10]) was over 1000 nM in each case. Also, the IC50 (in [11]; at Adrenergic receptor beta) was over 1000 nM throughout. Also, at Translocator protein, affinity was put at a Ki of 328 nM.
Consider `CCCN(CCC)C(=O)Cc1c(-c2ccccc2)[nH]c2c(F)cccc12`, for which the IC50 in [1], in assay [2], in assay [3], in assay [4], in assay [5] and in assay [6] was over 1000 nM each time. Besides, the IC50 (on Cannabinoid receptor 1; in assay [7]; in assay [8]; at Glutamate NMDA receptor; in assay [9]; in assay [10]) was over 1000 nM throughout. In addition, the IC50 (in [11]; on Adrenergic receptor beta) was over 1000 nM each time. For the same molecule, the Ki on Translocator protein was determined as 211 nM.
Regarding `O=C1Cc2c([nH]c3ccccc23)-c2ccccc2N1` [PAULLONE], the IC50 in assay [1], in assay [2], in assay [3], in [4], in [5] and in assay [6] was over 1000 nM in each case. Also, the IC50 (on Cannabinoid receptor 1; in [7]; in [8]; on Glutamate NMDA receptor; in assay [9]; in assay [10]) was over 1000 nM in each case. In addition, the IC50 (in assay [11]; on Adrenergic receptor beta) was over 1000 nM in each case.
For `CCCCCCN(C)C(=O)Cc1c(-c2ccc(F)cc2)[nH]c2ccccc12`, the IC50 in [1], in assay [2], in assay [3], in assay [4], in [5] and in assay [6] was over 1000 nM throughout. Moreover, the IC50 (on Cannabinoid receptor 1; in [7]; in [8]; at Glutamate NMDA receptor; in assay [9]; in assay [10]) was over 1000 nM each time. The IC50 (in [11]; on Adrenergic receptor beta) was over 1000 nM each time. Further, at Translocator protein, affinity was put at a Ki of 135 nM.

For the origin of these results see ChEMBL document CHEMBL1126834, “Chemistry, binding affinities, and behavioral properties of a new class of "antineophobic" mitochondrial DBI receptor complex (mDRC) ligands” (J Med Chem, 1993).
